Source: ChEMBL document CHEMBL4513216, “Probing the Open Global Health Chemical Diversity Library for Multistage-Active Starting Points for Next-Generation Antimalarials” (ACS Infect Dis, 2020)

test: Toxicity liver stage against HepG2, at 10uM; assay type: cell-based; set-up: test concentration 10 uM, cell line HepG2-A16-CD81EGFP; conditions: human, HepG2-A16-CD81EGFP cells; read-out: INHIBITION
How it was run: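 Uninfected HepG2-A16-CD81EGFP cells, 3 × 10^3 per well, 1536-well, plated on prespotted compound at 10 μM final, parasite-free screening media added to match infected plates; puromycin 10 μM positive, DMSO 0.5% negative; run in parallel with 48 h PbLuc assay at 37 °C, 5% CO2; viability by CellTiter-Glo luminescence, normalized to controls.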

Row | SMILES | cytotoxicity at 10 µM [%]
1 | COc1cccc(-c2cnc(C3CCNCC3)cn2)c1 | -30.4
2 | O=C(NCCNc1ccc(C(F)(F)F)cn1)c1ccc(Cl)cc1F | -1.99
3 | Cn1ccnc1CNC(=O)Nc1ccc(OC2CCC2)c(F)c1 | -4.92
4 | COc1ncccc1C(=O)N(C)Cc1nc(-c2ccccn2)no1 | 3.38
5 | Cn1ccc2c(C(=O)N3CCCC(c4nnc[nH]4)C3)cccc21 (configuration not stated) | 1.92
6 | COC(=O)CCNC(=O)C1CC(=O)N(C2CCCC2)C1 (configuration not stated) | -22.9
7 | O=C(c1cc(=O)c(OCc2ccccc2F)co1)N1CCSCC1 | -3.82
8 | CCCN(CCC)C(=O)c1cnn(C)c1C | -128
9 | O=C(O)c1ccccc1-c1ccc(CN2CC(c3ccncn3)C2)o1 | 4.54
10 | CC(C)(CNC1CCCN(Cc2ccccn2)C1)CN1CCOCC1 (configuration not stated) | 5.91
11 | CCCNc1nnc(S(=O)(=O)CCOCC)s1 | 5.96
12 | Cc1cnc(CN2CCCC2c2cnn(C)c2)cn1 (configuration not stated) | 0.35
13 | CNc1nc(C2CCCN(C(=O)C(C)(C)OC)C2)nc2c1CN(C)CC2 (configuration not stated) | -8.24
14 | O=C(NCCCO)NCCc1cc(F)ccc1F | 2.37
15 | O=c1[nH][nH]cc1-c1ccnc(NCCc2cccnc2)n1 | -8.86
16 | Cc1cnc(C(=O)N[C@H]2CN(CCS(C)(=O)=O)C[C@@H]2C2CC2)cn1 | 17.6
17 | N#Cc1ccc(SCCC(=O)NC(N)=O)cc1 | -2.66
18 | Cc1nc(CN2C(=O)C[C@H]3[C@H]2CCN3C2CCOC2)cs1 (some centres not stated) | -139
19 | CN(CCOc1cccc(S(C)(=O)=O)c1)c1ccccc1 | 2.3
20 | c1ccc(-c2cc(CNCCN3CCCC3)c3nnnn3c2)cc1 | -17.4
21 | O=C(C1CC=CC1)N1CCC2(CC1)CNCCO2 | 1.46
22 | Cc1cc(C(=O)NCc2ccc(N3CCN(C)CC3)nc2)c(C)s1 | -8.74
23 | CN1CCC(Nc2cc(Cl)ccc2OCC(F)(F)F)C1=O (configuration not stated) | -2.71

Row | SMILES | cytotoxicity at 10 µM [%]
24 | Fc1cnc(N2CCOC3(CCN(Cc4cccs4)CC3)C2)nc1 | 0.73
25 | Cc1ccsc1[C@@H]1CCN(C(=O)CCc2n[nH]c(C)c2C)C[C@H]1O | 7.04
26 | Cc1nnc([C@H]2CC[C@@H]3[C@@H](CCN3Cc3c(C)noc3C)O2)o1 | -2.26
27 | Cc1ccc(C(=O)N2CCCC(C(=O)N3CCCCC3)C2)c(O)c1 (configuration not stated) | -7.52
28 | O=C(c1ccc[nH]1)N1CCOCC12CCCC2 | 12.3
29 | CCCNC(=O)COc1cc(C)c2c(C)nn(-c3ccccc3)c2n1 | -0.295
30 | CC(C)(C)c1ncc(C(=O)NCc2cccc(C(=O)N3CCCC3)c2)s1 | -4.57
31 | O=C(O)[C@@H]1CN(Cc2c[nH]c(CC3CCCC3)n2)C[C@H]1c1ccncc1 | 1.08
32 | O=C(NCc1ccccc1CO)C1COc2ccccc21 (configuration not stated) | 12.3
33 | CCN(C)C(=O)c1coc(COc2ccccc2)n1 | 3.36
34 | COc1cc(C(=O)N2CC3(CCNCC3)c3cc(Cl)ccc32)ccn1 | 52.8
35 | COc1cnc(C2(O)CCN(C(=O)c3ccco3)CC2)c(OC)n1 | -7.02
36 | COc1cc(C(=O)NC(C)(C)CN2CCN(C)CC2)c2ccccc2n1 | -1.41
37 | O=C(c1cnccn1)N1CC[C@H]2[C@@H]1CCC(=O)N2c1cccnc1 | -81.6
38 | CC(C)S(=O)(=O)c1nnc(CCNC(=O)OC(C)(C)C)o1 | 9.28
39 | O=C(Nc1cccc(OCc2ccc(F)cc2)c1)C1COCCO1 (configuration not stated) | 1.18
40 | CS(=O)(=O)NC1CCc2c(ccc(=O)n2CC2CC2)C1 (configuration not stated) | 4.84
41 | CCOc1cccc(C(C)NCc2ccc(OC)c(OC)c2OC)c1 (configuration not stated) | 29.4
42 | CNc1ncc(CN(C)C(=O)c2cccc(-n3cccn3)c2)cn1 | -2.38
43 | CC(Cn1cncn1)NCCN1CCc2ccccc21 (configuration not stated) | -3.21
44 | CC(C)n1cnc(C2CN(C)c3ccc(C(=O)NCC4CC4)cc32)n1 (configuration not stated) | -2.19
45 | CCn1c(C)nnc1SCCNc1cc(N2CCOCC2)ncn1 | 0.801
46 | O=C(NCc1ccc(Br)cc1)NCC1CCOC1 (configuration not stated) | -4.51

Row | SMILES | cytotoxicity at 10 µM [%]
47 | CN(Cc1ccc(Cl)s1)C(=O)NCc1nnc2n1CCC2 | -5.36
48 | COc1cccc(CC2(CO)CCCN(c3nccs3)C2)c1 (configuration not stated) | -4.59
49 | CCOCCCn1c(NC(=O)c2ccnc(C)n2)nc2ccccc21 | -21.1
50 | Cc1nccc(N2CCCC(c3nnc(Cn4ccnc4C)n3C)C2)n1 (configuration not stated) | -2.04
51 | O=C(NS(=O)(=O)c1ccccc1Cl)c1cccc2c1OCCO2 | -11
52 | CCCn1nc(C)c(CNC(=O)c2snnc2C)c1C | -15.5
53 | NC(=O)c1ccnc(N2CCN(Cc3ccc(F)cc3Cl)CC2)c1 | 40.8
54 | COCCN1C2(CCN(CC3CC3)C2)c2ccccc2S1(=O)=O (configuration not stated) | -130
55 | CCc1nc2ccccc2n1C(CC)C(=O)N(C)CCc1noc(C)n1 (configuration not stated) | 3.02
56 | CS(=O)(=O)N1CCC2(CC1)CN(CCn1cccn1)C(=O)CO2 | -2.79
57 | COCCN1CCC2(CC1)C(=O)Nc1ccc(C(=O)NC(C)C)cc12 | 2.02
58 | CN(C)C(=O)C1CN(Cc2ccc(C#N)cc2)c2ccccc2O1 (configuration not stated) | 6.47
59 | Cc1cc(C(=O)Cn2cnnc2[S+](C)[O-])cc(C)c1F (configuration not stated) | 4.31
60 | CN(C)c1cccc(C2CCCN2c2nc3c(cnn3C)c(=O)[nH]2)c1 (configuration not stated) | 0.91
61 | O=C(Cc1ccccc1Br)NCC(=O)Nc1cn[nH]c1 | 7.44
62 | O=C(NCCc1c[nH]c2ccccc12)C1CCC(Cn2cnnn2)CC1 (configuration not stated) | -12.7
63 | Cn1cccc1C(=O)Nc1cc(F)ccc1OCC1CCCO1 (configuration not stated) | -7.59
64 | N#Cc1cc(S(N)(=O)=O)ccc1NC1CCc2c(F)cccc21 (configuration not stated) | -12.4
65 | CCC(NC(=O)Nc1ccc(OC)c(C)c1)c1ccncc1 (configuration not stated) | -2.07
66 | CCn1ncnc1CN1CCc2[nH]cnc2C1CCc1ccccc1 (configuration not stated) | 0.0189
67 | Cc1ncn(-c2cc(N3CCN(S(C)(=O)=O)CC3)ncn2)c1C | 6.23
68 | COc1ncccc1CNC(=O)c1cc(F)cc(Br)c1 | -0.872
69 | Cc1cc(C)c(CNC(=O)NCC(O)COc2ccccc2)c(=O)[nH]1 (configuration not stated) | -5.75

Row | SMILES | cytotoxicity at 10 µM [%]
70 | Cc1cccc(C(=O)N2C[C@@H]3C(CC(=O)N4CCCC4)[C@@H]3C2)n1 (some centres not stated) | 1.82
71 | Cc1cccc(-c2nc(CN3CCc4cncnc4C3)no2)c1 | -10.4
72 | Cc1ccc(NC(=O)Nc2c[nH]c(=O)[nH]c2=O)c(C)c1 | 18.2
73 | CC(C)(O)CCc1ccc(C(=O)NCCC2CCOC2)cc1 (configuration not stated) | 0.824
74 | CCc1noc(C)c1C(=O)N1CCCC1c1c(C)nn(C)c1OC (configuration not stated) | -12.1
75 | COCC(=O)N1CCC(c2noc3nc(C)cc(C(F)(F)F)c23)CC1 | 2.78
76 | Cc1ccc(C2CN(C(=O)NCc3nnc4ccccn34)CCO2)o1 (configuration not stated) | 5.62
77 | O=C(CC1[C@H]2CN(C(=O)CO)C[C@@H]12)Nc1cccnc1 (some centres not stated) | 9.19
78 | O=C(c1ccccc1F)N1CCC2(CC1)CC(Oc1ccccn1)CO2 (configuration not stated) | -113
79 | Cc1ncsc1CCC(=O)N1CCCC[C@H](N(C)C)C1 | -22.5
80 | CS(=O)(=O)NCc1cc(=O)n2c(n1)CN(Cc1ccco1)CCC2 | 7.25
81 | Cc1cnn(C2CCCN(C(=O)Cn3ccc(=O)n(C)c3=O)C2)c1 (configuration not stated) | 1.99
82 | CC(C)c1nc(N2CC[C@@H](N(C)CCc3ccccn3)[C@H](O)C2)no1 | -0.662
83 | CN(C)C(=O)N1CCc2c(nnn2C)C1COCC1CC1 (configuration not stated) | 12.6
84 | CCOC(=O)CN(CC(F)(F)F)C(=O)c1nc(C)n2ccccc12 | -20.9
85 | CN1CCOC(C)(C(=O)Nc2nc(C(C)(C)C)cs2)C1 (configuration not stated) | 6.52
86 | COCCN1CCC2(CCC(=O)N2Cc2csc(C)n2)CC1 | 2.22
87 | CCn1c(C)nnc1SCCNc1nc(C)ncc1S(C)(=O)=O | -4.19
88 | CNC(=O)CCN1CCN(C(C)c2ccc(Cl)cc2)CC1 (configuration not stated) | -0.82
89 | CC(NC(=O)N(C)Cc1ccsc1)c1ccc2c(c1)CCC(=O)N2 (configuration not stated) | -7.23
90 | Cn1cnc2c1CCN(CCCOc1ccc(S(C)(=O)=O)cc1)C2 | 4.94
91 | COC1COC2(CCN(C(=O)c3ncccn3)CC2)C1 (configuration not stated) | 6.07
92 | CC(C)NC(=O)CCN1CCCC1c1cccc2c1OCCO2 (configuration not stated) | 0.354

Row | SMILES | cytotoxicity at 10 µM [%]
93 | c1cnc(N2CCOCC3(CNCCO3)C2)nc1 (configuration not stated) | -112
94 | CCN(CC)C(=O)[C@@H]1C[C@@H](N)CN1c1nc(N(C)C)nc(C)c1C | -24.4
95 | O=C(NCCC1=CCCCC1)Nc1cc(C(F)(F)F)c[nH]c1=O | -8.39
96 | O=C1CCC2(CCCO2)CCN1Cc1noc(C2CCCC2)n1 (configuration not stated) | 4.24
97 | CCSc1ncc(-c2cc(C3CC3)nc(N)c2C#N)cn1 | 6.99
98 | CCCOc1ccccc1NCC(=O)Nc1ccc(CC)cc1 | 6.37
99 | Cc1ccc(C(=O)Nc2ccc3c(c2)N(C)CCN(C)C3)c(=O)[nH]1 | -2.17
100 | O=C(NCCC1CCCCO1)c1coc(COc2ccc(F)cc2)n1 (configuration not stated) | 1.1
101 | COc1ccc(-c2csc3c2c(N)nc(=O)n3CC(N)=O)cc1 | -42.2
102 | COCC(Nc1ncnc2c1CCNCC2)c1ccccn1 (configuration not stated) | 0.565
103 | N[C@H]1CN(CCCOc2ccccc2)C[C@@H]1C1CC1 | 0.147
104 | CC(C)(NS(C)(=O)=O)C(=O)NCc1cccc(Br)c1 | -2.42
105 | CC(C)CC(=O)Nc1ccc(Oc2ccsc2C(=O)O)cc1 | 7.66
106 | CCOCC1CN(Cc2ccncc2)Cc2nn(C)cc21 (configuration not stated) | -79.8
107 | COC(=O)c1sccc1S(=O)(=O)N1CCc2c(ncnc2N(C)C)C1 | -1.6
108 | COc1ccc(OCCN(C)Cc2nc3c(cnn3C)c(=O)[nH]2)cc1 | -4.03
109 | COCCn1c2c(ccc1=O)CCN(C(=O)Cc1ccsc1)CC2 | 2.22
110 | CN(C)C(=O)CS(=O)(=O)Cc1cc(Cl)c2c(c1)OCO2 | -6.24
111 | CCCN(CCO)S(=O)(=O)c1ccc2[nH]c(=O)[nH]c2c1 | -0.24
112 | COC(=O)c1cccc(-c2c[nH]c(C)n2)c1 | -0.734
